Shown are actives, neighbours in structure and some others; about 3.7% of the full set was active somewhere.
b-catenin transl: alters nuclear translocation of beta-catenin in HeLa cells; immunofluorescence imaging; nuclear translocation activity, % at 5 µM; 190,000 tested, 0.3% active; AID 1665;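 active means nuclear translocation activity above 50% at 5 µM, with a well cell count of 50 or more; inconclusive means wells under 50 cells across six images, flagged as toxic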;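 further: per-cell ratio of nuclear to cytoplasmic median beta-catenin stain intensity; plate controls were DMSO negative control for no effect and GSK-3 inhibitor IX positive control for full effect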
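System: HeLa cells, endogenous beta-catenin; compound dosing: 5 µM primary single dose, 0.1% DMSO, 0.02–20 µM confirmation series; incubation: 24 h compound exposure at 37°C, 5% CO2; signal: beta-catenin immunofluorescence imaging with DAPI; evaluation: % activation, nuclear-to-cytoplasmic median beta-catenin signal ratio per cell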
Cl transport mod: modulates chloride dependent transport by human KCC2 | Q9H2X9 | KCC2 cells, thallium flux FluoZin-2 fluorescence | B-score of Tl+ flux slope (higher = more flux/activation; lower = inhibition) at 10 µM | 190,000 tested, 2.2% active | AID 1456;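 active means thallium flux slope and its plate-corrected score both differing from the plate sample mean at a set confidence after two filtering rounds, in either direction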;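 further: slope of fluorescence scaled to starting intensity during 10 to 20 s after thallium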
ROMK primary: human ROMK K+ channel modulation, primary screen | P48048 | B-score at 10 µM | AID 1918 | 130,000 tested, 2% active | Tet-inducible ROMK, thallium flux fluorescence; actives lie on both sides;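 active means signal ratio slope over the read window, or its plate-corrected B-score, at least 3 SD from the plate mean, either direction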;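 further: B-score of the F/F0 ratio slope over 7 to 12 s after thallium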
Target sequence (P48048 whole entry, looked up): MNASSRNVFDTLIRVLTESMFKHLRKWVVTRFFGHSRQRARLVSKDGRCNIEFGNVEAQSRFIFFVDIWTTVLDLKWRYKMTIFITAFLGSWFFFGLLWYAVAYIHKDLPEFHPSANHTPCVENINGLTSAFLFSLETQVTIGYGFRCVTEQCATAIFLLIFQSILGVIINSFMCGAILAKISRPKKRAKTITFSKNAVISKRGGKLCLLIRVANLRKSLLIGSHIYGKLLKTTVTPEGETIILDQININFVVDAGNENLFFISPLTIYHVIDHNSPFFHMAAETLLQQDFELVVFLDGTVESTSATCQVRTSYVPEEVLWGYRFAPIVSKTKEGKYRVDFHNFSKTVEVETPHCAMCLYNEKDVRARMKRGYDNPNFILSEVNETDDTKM
MT stabilize HCS: microtubule stabilizers in HeLa cells; HeLa tubulin immunostaining HCS, 24 h; share of cells brighter than vehicle mean+2SD; 200,000 tested, 0.83% active; % tubulin-high responders, % at 10 µM; AID 2205;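 active means plate Z-score above 3 for both tubulin-high and condensed-nucleus cell shares, with cell loss under 80%, at 10 µM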;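 further: anti alpha tubulin signal scored within the nucleus-defined area of each cell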
Redox H2O2 prof: compounds producing H2O2 with reducing agent – biochemical, NIH compound library profiling, artefact control for MLSCN library redox annotation, primary screen. activation, % at 10 µM. 200,000 tested, 0.03% active. DTT-dependent redox cycling H2O2, phenol red/HRP absorbance; 100% = 100 µM peroxide control, 0% = buffer. AID 878;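 active means activation of at least 50% relative to the plate's high and low controls in the primary single-dose screen; inactive means activation below 50%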;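 further: compound incubated with DTT at 0.8 mM final as the reducing agent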
KCC2 sec1: KCC2 (human) modulation, secondary assay | shares compounds with Cl transport mod | HEK293-KCC2, thallium flux, FluoZin2 fluorescence; stronger effect = higher value | normalised thallium flux (F/F0 slope) at 10 µM | 3,700 tested, 15% active | AID 1713;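 active means thallium flux slope above the same plate's solvent-only control mean plus 3 SD; inconclusive means the two replicate wells disagree; inactive means no significant difference from solvent-only control wells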
KCC2 bumet counter: thallium flux persisting under bumetanide in KCC2 cells, counter-screen secondary assay | shares compounds with Cl transport mod | HEK293-KCC2 + bumetanide/ouabain, thallium flux FluoZin2; stronger effect = higher value | normalized thallium flux at 10 µM | 3,700 tested, 49% active | AID 1714;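 active means thallium entry rate above the same plate's blocked-transporter control wells by more than 3 SD; inconclusive means the two repeat wells disagree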;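 further: raw slope of fluorescence over initial fluorescence between 10 and 20 s after thallium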
KCC2 secondary2: confirmation of human KCC2 transport modulators. shares compounds with Cl transport mod. 3,700 tested, 23% active. HEK293-KCC2, thallium flux FluoZin2 fluorescence; actives lie on both sides; F/F0 rise rate, 10–20 s post-thallium. normalized thallium flux at 10 µM;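 active means thallium flux slope more than 3 SD above or below the plate's solvent-only control mean, mostly below; inconclusive means the two repeat wells disagreed; inactive means no significant shift from solvent-only controls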;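 further: raw slope with 0.1% DMSO as baseline and bumetanide as block control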
HEK293 Tl flux: counter-screen for KCC2 modulators: effect in parental HEK293 cells; thallium flux FluoZin2, ouabain; baseline-ratio fluorescence slope, 10–20 s after thallium; 3,700 tested, 46% active; shares compounds with Cl transport mod; thallium flux rate (normalised fluorescence) at 10 µM;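 active means thallium flux rate significantly above the same plate's solvent-only control wells, beyond their mean plus 3 SD; inconclusive means the two replicate wells gave conflicting results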
KCC2 ouabain: KCC2 (human) modulation, ouabain retest | shares compounds with Cl transport mod | HEK293-KCC2, thallium flux FluoZin2 fluorescence; bidirectional: low = inhibitor, high = activator | raw Tl+ flux slope (below DMSO = inhibition, above = activation) at 10 µM | 3,700 tested, 48% active | AID 1717;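 active means thallium flux slope beyond 3 SD from same-plate DMSO control mean in most replicates, usually higher, sometimes lower; inconclusive means repeat tests gave conflicting results; inactive means no significant difference from controls in most replicates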;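 further: slope of initial-normalized fluorescence between seconds 10 and 20 after thallium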
HEK counter2: counter-screen for KCC2 modulators: effect in parental HEK293 cells; shares compounds with Cl transport mod; thallium flux FluoZin-2 fluorescence slope; thallium flux slope at 10 µM; 3,700 tested, 33% active;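 active means thallium flux slope above the same plate's solvent-control mean plus 3 SD in both duplicate wells; inconclusive means duplicate wells that disagreed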;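 further: run without ouabain in cells lacking the KCC2 cotransporter; slope of fluorescence scaled to its starting value between 10 and 20 s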
Active calls of the source: *; u = inconclusive; x = no result shown.

SMILES	b-catenin transl	Cl transport mod	ROMK primary	MT stabilize HCS	Redox H2O2 prof	KCC2 sec1	KCC2 bumet counter	KCC2 secondary2	HEK293 Tl flux	KCC2 ouabain	HEK counter2
Cc1ccc(C(C)C)c(OCc2n[nH]c(=S)o2)c1	-2	28*	0.55	3	0	0.014	0.043*	u	0.034*	0.035*	0.034*
Cc1ccsc1C(=O)N/N=C/c1ccc2c(c1)OCO2	2	-1	x	4	1	x	x	x	x	x	x
O=C1C2C3C=CC(C3)C2C(=O)N1CCN1CCN(Cc2ccc([N+](=O)[O-])cc2)CC1 (stereo not drawn)	2	-2.8	x	2	-1	x	x	x	x	x	x
S=C(N/N=C/c1ccc2c(c1)OCO2)NC1CC2CCC1C2 (stereo not drawn)	1	1	x	x	x	x	x	x	x	x	x
COc1cc(Nc2ncnc(N)n2)cc(OC)c1	0	0.39	-0.09	x	x	x	x	x	x	x	x
O=C1OCCC1Sc1nc2ccccc2c(=O)n1Cc1ccc(F)cc1 (stereo not drawn)	x	39*	0.13	2	0	0.025*	0.14*	u	0.062*	0.097*	0.033*
CC(Oc1ccc(Cl)cc1Cl)c1ccnc(N)n1 (stereo not drawn)	0	-2.9*	-0.33	4	-1	0.0076	0.0046	0.028	0.007	0.018	0.0094
CCOc1ccc(N2C(=O)C3Sc4[nH]c(=O)sc4C(/C=C/c4ccccc4)C3C2=O)cc1 (stereo not drawn)	-4	-5.6*	-0.43	4	2	0.0067	u	0.019*	0.0083	0.015*	0.011
COc1ccc(/C=N/n2cnc3scc(-c4cccs4)c3c2=O)cc1OC	x	-1.3	0.081	3	0	x	x	x	x	x	x
FC(F)(F)c1ccc2c(c1)[nH]c(=S)n2C1CC1	1	62*	1.3	5	-1	0.03*	0.17*	0.045*	0.069*	0.11*	0.027*
O=C1CSC(=Nc2ccccc2)N1	2	5.7*	1.1	1	0	0.0079	u	0.033	0.008	0.022	u
COc1cc(S(=O)(=O)N(Cc2ccco2)C2CCCC2)ccc1-n1cnnn1	-2	0.034	x	3	1	x	x	x	x	x	x
O=C(NC(=S)N1CCN(CCO)CC1)C12CC3CC(CC(C3)C1)C2	-3	-1.3	-0.11	3	0	x	x	x	x	x	x
O=C(NCc1cccnc1)C1c2ccccc2C(=O)N1C1CCCCCC1 (stereo not drawn)	-2	-4.5*	x	5	0	0.0099	0.0071	0.034	0.0088	0.023	u
O=C1CCCC(=O)N1c1ccc(NCCOCCO)c([N+](=O)[O-])c1	0	-0.24	-0.084	2	-1	x	x	x	x	x	x
Cc1ccc(NC(=O)CN(C)C(=O)CSc2nnc(C(F)(F)F)n2C)cc1	-1	1.1	-0.26	2	0	x	x	x	x	x	x
Cc1cccc(NC(=S)N/N=C/c2ccc3c(c2)OCO3)c1	x	10*	0.0078	5	0	0.011	0.015*	0.034	0.028*	0.027*	u
Cc1cc(NC(=O)CSc2nc3ccccc3c(=O)n2Cc2ccc(F)cc2)no1	-4	3.5*	1	1	3	0.011	0.019*	0.035	u	u	u
N#C/C(=C(/O)COc1ccc(Cl)cc1)c1nc2ccccc2s1	-3	-3.7*	0.044	5	0	0.007	u	0.023*	0.0077	u	0.011
N#C/C(=C\c1cccs1)C(=O)Nc1nccs1	0	10*	0.0044	4	-1	0.012*	0.019*	0.035	0.013*	u	0.012*
CC(=O)Nc1c(O)nc(SCC(=O)Nc2nnc(SCc3ccccc3)s2)[nH]c1=O	0	-0.69	-0.66	2	0	x	x	x	x	x	x
C=CCn1c(CCNC(=O)c2ccccc2F)nnc1SCC(=O)Nc1nc2ccccc2s1	x	x	0.45	1	0	0.016	0.0043	0.025*	0.0064	0.014	0.0086
O=C(Nc1nnc(-c2ccc(Cl)cc2)o1)C1CCCCC1	2	5.3*	x	x	x	0.0055	0.022*	0.035	0.015*	0.029*	0.018*
Cc1ccc(Cc2cnc(NC(=O)/C(C#N)=C/c3ccc(-c4ccccc4[N+](=O)[O-])o3)s2)cc1	-2	0.97	x	8	-3	x	x	x	x	x	x
CCOC(=O)c1csc(Nc2nc3ccc(F)cc3s2)n1	-2	27*	x	2	2	0.02*	0.079*	0.034	0.056*	0.057*	0.018*
SMILES	b-catenin transl	Cl transport mod	ROMK primary	MT stabilize HCS	Redox H2O2 prof	KCC2 sec1	KCC2 bumet counter	KCC2 secondary2	HEK293 Tl flux	KCC2 ouabain	HEK counter2
O=C1CC(c2ccccc2)=NN1c1nc(-c2ccccc2)cs1	3	9.7*	0.47	5	0	0.013*	0.039*	0.03	0.013*	0.034*	u
CCOc1ccccc1NC(=S)N1CCN(c2nc(-c3cccc(OC)c3)cs2)CC1	0	-0.76	-0.68	1	-1	x	x	x	x	x	x
CC(=O)C1=C(c2ccccc2)OC(N)=C(C#N)C1c1ccccc1C (stereo not drawn)	3	-0.8	x	3	0	x	x	x	x	x	x
O=C(N/N=C/c1ccccn1)c1sc2ccccc2c1Cl	0	153*	x	x	x	0.0091*	0.11*	0.054*	0.1*	0.089*	0.082*
O=C1NC(=O)/C(=C/c2ccccc2OCc2ccccc2)S1	4	-5.7*	-0.066	3	-2	0.0086	0.0071	0.033	0.0064	0.015*	u
O=C(N/N=C/c1c[nH]c2ccccc12)c1sc2ccccc2c1Cl	-2	0.13	x	4	1	x	x	x	x	x	x
O=C(O)C[C@@H]1C(=O)O[C@@H]2C(COC(=O)c3cc(O)c(O)c(O)c3)O[C@@H](OC(=O)c3cc(O)c(O)c(O)c3)[C@@H](OC(=O)c3cc(O)c(O)c4c3[C@H]1[C@H](O)C(=O)O4)[C@H]2OC(=O)c1cc(O)c(O)c(O)c1 (stereo partly drawn)	2	-1.1	x	x	x	x	x	x	x	x	x

Bioassay records: PubChem, several laboratories
